pEC50: −log10 of the molar value. Activity calls are given as the source filed them. The calls are words filed in the database; no cut-off is given here.
Assays:
[1] = Selectivity index, ratio of CC50 for cytotoxicity against human Huh7.5 cells assessed as reduction in cell viability incubated for 72 hrs by MTT assay to EC50 for antiviral activity against HCV genotype 2a J6/JFH/JC1 infected in human Huh7.5 cells assessed as reduction in viral RNA levels measured after 72 hrs by qRT-PCR analysis; assay type: toxicity, cell-based; conditions: read-out: Ratio CC50/EC50
[2] = Antiviral activity against HCV subtype 2a J6/JFH/JC1 infected in human Huh7.5 cells assessed as reduction in viral RNA levels measured after 72 hrs by qRT-PCR analysis; conditions: Hepatitis C virus, J6/JFH/JC1, Huh7.5, 72 h
[3] = Cytotoxicity against human Huh7.5 cells assessed as reduction in cell viability incubated for 72 hrs by MTT assay; assay type: cell-based
In short: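 Huh7.5 cells seeded at 3 × 10^4/cm2, grown 24 h, then exposed to compound for 72 h. Viability read by MTT assay. CC50 by Reed & Muench method, mean ± SD from three independent experiments.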

Hepatitis C virus [4] = assay: Antiviral activity against HCV J6/JFH/JC1 harboring A156T mutant infected in human Huh7.5 cells assessed as inhibition of viral replication measured after 72 hrs by qRT-PCR analysis; assay type: functional, organism-based, Hepacivirus hominis; conditions: J6/JFH/JC1, Huh7.5, 72 h
Hepatitis C virus [5] = assay: Antiviral activity against wild-type HCV J6/JFH/JC1 infected in human Huh7.5 cells assessed as inhibition of viral replication measured after 72 hrs by qRT-PCR analysis; assay type: functional, organism-based, Hepacivirus hominis; conditions: J6/JFH/JC1, Huh7.5, 72 h
In short: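 Huh7.5 cells seeded at 3 × 10^4/cm2 and incubated 24 h. Infected with wild-type HCVcc stock (45 IU/cell) with compound or solvent control added at the same time. After 72 h, intracellular RNA measured by one-step qRT-PCR and core protein by Western blot. EC50 by Reed & Muench method, mean ± SD from three independent experiments.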

Hepatitis C virus [6] = assay: Antiviral activity against HCV subgenomic replicon harboring I377-3'del.S infected in human GS4.3 cells assessed as inhibition of viral replication at 6.25 to 25 uM after 72 hrs by qRT-PCR analysis; assay type: functional, organism-based; conditions: Hepacivirus hominis, dose 6.25-25 µM
In short: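 GS4.3 cells (Huh7 carrying HCV subgenomic replicon I377-3′del.S) seeded at 3 × 10^4/cm2, after 24 h treated with compound or solvent control. After 72 h intracellular RNA extracted and replicon RNA measured by qRT-PCR. Cytotoxicity checked by MTT at 72 h.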

Hepatitis C virus [7] = assay: Antiviral activity against HCV J6/JFH/JC1 harboring S282T mutant infected in human Huh7.5 cells assessed as inhibition of viral replication measured after 72 hrs by qRT-PCR analysis; assay type: functional, organism-based, Hepacivirus hominis; conditions: J6/JFH/JC1, Huh7.5, 72 h
[8] = Resistance ratio of EC50 for antiviral activity against HCV J6/JFH/JC1 harboring D168V mutant infected in human Huh7.5 cells to EC50 for antiviral activity against wild-type HCV J6/JFH/JC1 infected in human Huh7.5 cells; assay type: functional
Hepatitis C virus [9] = assay: Antiviral activity against HCV J6/JFH/JC1 harboring D168V mutant infected in human Huh7.5 cells assessed as inhibition of viral replication measured after 72 hrs by qRT-PCR analysis; assay type: functional, organism-based, Hepacivirus hominis; conditions: J6/JFH/JC1, Huh7.5, 72 h
[10] = biological target: T1, Chondroitin sulfate N-acetylgalactosaminyltransferase 1 (Homo sapiens) (UniProt Q8TDX6); assay: Destabilization of CSGalNacT-1 in human Huh7.5 cells assessed as down regulation of CSGalNacT-1 protein levels measured after 72 hrs by Western blot analysis; assay type: cell-based; conditions: dose 0.2-25 µM
T1 sequence (whole entry): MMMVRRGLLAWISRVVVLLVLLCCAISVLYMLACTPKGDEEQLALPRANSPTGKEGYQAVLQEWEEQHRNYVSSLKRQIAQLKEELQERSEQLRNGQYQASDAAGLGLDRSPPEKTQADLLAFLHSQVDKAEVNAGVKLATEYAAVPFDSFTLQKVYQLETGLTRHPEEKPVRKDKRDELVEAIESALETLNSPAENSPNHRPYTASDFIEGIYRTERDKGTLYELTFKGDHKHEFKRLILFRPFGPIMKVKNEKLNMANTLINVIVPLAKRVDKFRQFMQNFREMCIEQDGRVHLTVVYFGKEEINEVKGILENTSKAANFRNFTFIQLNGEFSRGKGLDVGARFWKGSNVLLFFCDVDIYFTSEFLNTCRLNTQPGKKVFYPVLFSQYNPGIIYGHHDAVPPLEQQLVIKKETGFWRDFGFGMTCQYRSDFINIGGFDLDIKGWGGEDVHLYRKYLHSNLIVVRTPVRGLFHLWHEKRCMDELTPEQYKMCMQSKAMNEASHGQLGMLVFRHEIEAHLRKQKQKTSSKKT

[11] = Inhibition of NS5A in HCV genotype 1b infected in HuH7.5Lcu-Neo cells assessed as reduction in viral replication by luciferase reporter gene assay; assay type: cell-based, Hepatitis C virus subtype 1b; conditions: Hepatitis C virus

pEC50 [2] | SMILES | selectivity ratio at 72 h [1] | CC50 at 72 h [3] | also measured
4.87 | COc1cc(/C=C/C=C/c2ccccc2)c(C(=O)O)c(O)c1CC=C(C)C | 7 | 96.9 µM | –
5.38 | CCOC(=O)c1c(/C=C/c2ccccc2)cc(OC)c(CC=C(C)C)c1O | 47 | 195 µM | –
5.23 | COc1cc(/C=C/c2ccccc2C)c(C(=O)O)c(O)c1CC=C(C)C | 9 | 55.3 µM | –
4.79 | COC(=O)c1c(CCc2ccccc2)cc(OC)c(CC=C(C)C)c1O | 8 | 122 µM | –
5.77 | COc1cc(CCc2ccccc2)c(C(=O)O)c(O)c1CC=C(C)C [AMORFRUTIN A] | 35 | 59.4 µM | –
5.77 | COc1cc(/C=C(\C)c2ccccc2)c(C(=O)O)c(O)c1CC=C(C)C | 45 | 76.8 µM | –
5.99 | COc1cc(/C=C/c2ccccc2Cl)c(C(=O)O)c(O)c1CC=C(C)C | 39 | 39.5 µM | –
5.31 | COC(=O)c1c(/C=C/c2ccccc2)cc(OC)c(CC=C(C)C)c1O | > 41 | > 200 µM | –
5.71 | COc1cc(/C=C/c2cccc(C)c2)c(C(=O)O)c(O)c1CC=C(C)C | 42 | 82.5 µM | –
5.54 | COC(=O)c1c(/C=C(\C)c2ccccc2)cc(OC)c(CC=C(C)C)c1O | 35 | 102 µM | –

The next lines start with the compound.

SMILES | pEC50 [2] | selectivity ratio at 72 h [1] | CC50 at 72 h [3] | also measured
CC/C=C/c1cc(OC)c(CC=C(C)C)c(O)c1C(=O)OC | 4.61 | 4 | 89.3 µM | –
COc1cc(/C=C/c2ccc(C)cc2)c(C(=O)O)c(O)c1CC=C(C)C | 5.18 | 13 | 82.9 µM | –
CCC[C@H](NC(=O)[C@@H]1[C@H]2CCC[C@H]2CN1C(=O)[C@@H](NC(=O)[C@@H](NC(=O)c1cnccn1)C1CCCCC1)C(C)(C)C)C(=O)C(=O)NC1CC1 | 8.10 | 5700 | 44.9 µM | pEC50 (Hepatitis C virus [4]): 6.21; pEC50 (Hepatitis C virus [5]): 7.70; Activity (Hepatitis C virus [6]): Active
CC(C)OC(=O)[C@H](C)N[P@](=O)(OC[C@H]1O[C@@H](n2ccc(=O)[nH]c2=O)[C@](C)(F)[C@@H]1O)Oc1ccccc1 [SOFOSBUVIR] | – | – | – | pEC50 (Hepatitis C virus [7]): 6.54
COc1cc(/C=C/c2cccs2)c(C(=O)O)c(O)c1CC=C(C)C | 5.43 | 22 | 83 µM | –
COc1ccc2c(O[C@@H]3C[C@H]4C(=O)N[C@]5(C(=O)NS(=O)(=O)C6CC6)C[C@H]5/C=C\CCCCN(C)C(=O)[C@@H]4C3)cc(-c3nc(C(C)C)cs3)nc2c1C | – | – | – | Ratio EC50 [8]: 23.3; pEC50 (Hepatitis C virus [9]): 6.03; pEC50 (Hepatitis C virus [5]): 7.40
CC/C=C/c1cc(OC)c(CC=C(C)C)c(O)c1C(=O)O | 5.99 | 71 | 72.9 µM | –
COc1cc(/C=C/c2ccccc2)cc(O)c1CC=C(C)C | 4.92 | 1.8 | 21.4 µM | –
COC(=O)N[C@H](C(=O)N1CCC[C@H]1c1ncc(-c2ccc(-c3ccc(-c4cnc([C@@H]5CCCN5C(=O)[C@@H](NC(=O)OC)C(C)C)[nH]4)cc3)cc2)[nH]1)C(C)C | – | – | – | pEC50 (Hepatitis C virus [5]): 10.75
COc1cc(/C=C/c2ccc(F)cc2)c(C(=O)O)c(O)c1CC=C(C)C | 5.83 | 46 | 69.2 µM | –
COc1cc(/C=C/c2ccc(O)cc2)c(C(=O)O)c(O)c1CC=C(C)C | 6.48 | 49 | 16.1 µM | –
COC(=O)c1c(O)cc(OC)cc1/C=C/c1ccccc1 | – | – | – | Activity [10]: Dose-dependent effect
C/C=C/C[C@@H](C)[C@@H](O)[C@H]1C(=O)N[C@@H](CC)C(=O)N(C)[C@H](C)C(=O)N(CC)[C@@H](C(C)C)C(=O)N[C@@H](C(C)C)C(=O)N(C)[C@@H](CC(C)C)C(=O)N[C@@H](C)C(=O)N[C@H](C)C(=O)N(C)[C@@H](CC(C)C)C(=O)N(C)[C@@H](CC(C)C)C(=O)N(C)[C@@H](C(C)C)C(=O)N1C [ALISPORIVIR] | – | – | – | pEC50 [11]: 7.80
